Data: publication PMC4186412 (Pharmacology Research & Perspectives, 2014)

Tests used:
[1] = target: Smo-M2 (Homo sapiens, UniProt Q99835, W535L); assay: Smo ciliary translocation assay, NIH3T3 cells expressing Smo-M2-EYFP; type: cell-based; details: Shh-N 20%, SAG 100 nmol/L
How it was run: (§1)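 NIH3T3 cells were transfected with pEYFP-Smo (WT or M2), selected in 500 μg/mL G418, and monoclonal clones were picked. Clones were treated with 0.1% DMSO, 20% Shh-N conditioned medium and/or 100 nmol/L SAG, with or without test compound. Smo-EYFP was imaged directly, cilia by acetylated α-tubulin immunofluorescence, nuclei by DAPI. At least two clones were used.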

[2] = system: Hh signaling mediated by Smo-WT; assay: Luciferase reporter assay in NIH3T3-12Gli cells expressing Smo-WT-EYFP; type: cell-based, human
[3] = system: Hh signaling; assay: Gli luciferase reporter assay in NIH3T3-12Gli cells; type: cell-based; details: for IC50: 36 h, read-out: IC50, Hh signaling induced by Shh-N conditioned medium (luciferase reporter)
[4] = system: Ptch-1; assay: Quantitative real-time PCR, Ptch-1 mRNA; type: cell-based, mouse; details: NIH3T3-12Gli cell line, data not shown
How it was run: (§2)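 Total RNA is extracted with Trizol and quantified. cDNA is made with a PrimeScript reverse-transcription kit, then SYBR Green real-time PCR is run with mouse-specific primers and GAPDH as the reference gene. Relative expression is calculated by the 2(-ΔΔCt) method, with ΔCt = Ct of the target gene minus Ct of GAPDH.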

[5] = target: Smo-DH (Homo sapiens, UniProt Q99835, D473H); assay: BODIPY-cyclopamine binding competition, HEK293T cells expressing Smo-DH
Sequence of Smo-DH (Q99835 28-787 D473H): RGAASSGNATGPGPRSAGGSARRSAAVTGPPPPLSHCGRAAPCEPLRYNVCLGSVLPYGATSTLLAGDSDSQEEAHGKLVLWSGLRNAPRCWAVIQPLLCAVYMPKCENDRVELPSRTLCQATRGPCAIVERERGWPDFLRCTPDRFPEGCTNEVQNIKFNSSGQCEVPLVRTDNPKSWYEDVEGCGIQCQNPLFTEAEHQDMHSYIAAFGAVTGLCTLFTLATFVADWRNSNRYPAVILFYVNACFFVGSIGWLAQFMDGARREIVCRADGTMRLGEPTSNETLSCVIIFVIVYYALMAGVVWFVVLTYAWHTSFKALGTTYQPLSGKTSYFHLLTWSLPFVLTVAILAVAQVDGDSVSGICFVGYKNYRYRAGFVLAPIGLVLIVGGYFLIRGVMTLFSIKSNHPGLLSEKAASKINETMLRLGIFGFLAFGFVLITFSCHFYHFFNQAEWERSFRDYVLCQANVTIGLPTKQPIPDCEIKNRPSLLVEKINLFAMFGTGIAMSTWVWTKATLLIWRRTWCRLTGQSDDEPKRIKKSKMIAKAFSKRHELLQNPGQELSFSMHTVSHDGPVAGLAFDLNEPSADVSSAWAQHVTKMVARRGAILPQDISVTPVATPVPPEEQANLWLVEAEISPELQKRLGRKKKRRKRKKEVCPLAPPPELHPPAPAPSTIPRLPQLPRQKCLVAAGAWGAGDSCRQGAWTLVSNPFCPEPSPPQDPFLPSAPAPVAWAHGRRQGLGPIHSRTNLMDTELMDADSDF

[6] = target: Smo-WT (Homo sapiens, UniProt Q99835); assay: Smo ciliary translocation assay, NIH3T3 cells expressing Smo-WT-EYFP; type: cell-based; details: Shh-N 20%, SAG 100 nmol/L
Sequence of Smo-WT (Q99835 28-787): as the sequence (Q99835 28-787 D473H) above, with H446D counted along it
How it was run: as §1

[7] = system: Hh signaling mediated by Smo-M2; assay: Luciferase reporter assay in NIH3T3-12Gli cells expressing Smo-M2-EYFP; type: cell-based, human
[8] = system: Hh signaling mediated by Smo-DH; assay: Luciferase reporter assay in NIH3T3-12Gli cells expressing Smo-DH-EYFP; type: cell-based, human; details: in the absence or presence of Shh-N
[9] = system: Gli-1; assay: Quantitative real-time PCR, Gli-1 mRNA; type: cell-based, mouse; details: NIH3T3-12Gli cells, 24 h; for Gli-1 transcription induced by Shh-N: presence of Shh-N
How it was run: as §2

[10] = system: Gli-2; assay: Quantitative real-time PCR, Gli-2 mRNA; type: cell-based, mouse; details: NIH3T3-12Gli cells, presence or absence of Shh-N, 24 h
How it was run: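 NIH3T3-12Gli cells are kept in either HEK293 control medium or Shh-N conditioned medium and treated in triplicate with test compound or DMSO control. RNA is extracted with Trizol, cDNA is made with a PrimeScript kit, and SYBR Green qPCR is run with mouse Gli-2 primers. Values are normalised to GAPDH and relative expression is derived by the 2(-ΔΔCt) method.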

[11] = system: NIH3T3 cells; assay: Immunoblotting of acetylated α-tubulin and total histones; type: cell-based; details: 6 h treatment
[12] = system: NIH3T3-12Gli cells; assay: Immunofluorescence of acetylated and detyrosinated tubulin of primary cilia; type: cell-based; details: Fig. S1
How it was run: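 Reporter NIH3T3 clone (NIH3T3-12Gli, stably carrying a Gli-responsive luciferase reporter) was exposed to test compounds or conditions. Primary cilia were co-immunostained with anti-detyrosinated (glu) tubulin and anti-acetylated α-tubulin antibodies, and nuclei were stained with DAPI. Cilia were imaged by fluorescence microscopy.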

Sequence of Smo-M2 (Q99835 28-787 W535L): as the sequence (Q99835 28-787 D473H) above, with H446D, W508L counted along it

Row | Compound | Effect on accumulation of Smo-M2 in cilia induced by Hh pathway stimulators [1] | Concentration that almost maximally blocked reporter activity ([2]; NIH3T3-12Gli cells expressing Smo-WT) [µmol/L] | Inhibition of reporter activity of cells expressing Smo-WT-EYFP ([2]; in the absence of Shh-N) | IC50 [3] [nM] | Expression of Ptch-1 induced by Shh-N [4] | Inhibition of association of BODIPY-cyclopamine with Smo-DH / binding to Smo-DH [5] | Suppression of Smo localization to primary cilium induced by Shh-N and SAG [6] | Inhibition of Hh signaling mediated by Smo-M2 ([7]; in the absence of Shh-N) | Concentration that fully blocked Hh pathway, Smo-M2 ([7]; in the presence of Shh-N) [µmol/L] | Inhibition of reporter activity in Smo-DH-transfected cells [8] | Gli-1 transcription induced by Shh-N [9] | Gli-2 transcription [10] | Block of reporter activity at 3 μmol/L ([3]; 3 μmol/L) | Acetylation of total histones and α-tubulin [11] | Gli-1 transcription, Hh pathway in off-state ([9]; absence of Shh-N) | Acetylation and detyrosination of primary cilia [12]
1 | CS(=O)(=O)c1ccc(C(=O)Nc2ccc(Cl)c(-c3ccccn3)c2)c(Cl)c1 [vismodegib] | did not inhibit | 1 | slightly but dose-dependently inhibited | 19.7 | effectively suppressed | inability to bind Smo-DH | effectively suppressed | significantly inhibited | > 10 | no inhibition | potently inhibited | – | – | – | – | –
2 | O=C(CCCCCCC(=O)Nc1ccccc1)NO [vorinostat] | – | – | – | 670 | effectively suppressed | – | but not vorinostat | – | – | – | potently inhibited | significantly and dose-dependently suppressed | almost completely blocked | effectively and dose dependently increased | significantly increased | downregulated the acetylation but not the detyrosination
